Laboratory results: ChEMBL document CHEMBL1140345, “Conformational constraint in oxazolidinone antibacterials. Synthesis and structure-activity studies of (azabicyclo[3.1.0]hexylphenyl)oxazolidinones” (2005)
≈ marks a conversion by molar mass, not a printed value.

Key:
Escherichia coli = assay: Minimum inhibitory concentration against Escherichia coli UC6674; type: functional
Method in brief: (§1)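 Broth microdilution MIC following the NCCLS M7-A4 approved standard for dilution susceptibility testing of aerobically growing bacteria. The method is taken as accurate to within one dilution.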

Enterococcus faecalis = assay: Minimum inhibitory concentration against Enterococcus faecalis UC9217; type: functional; method in brief: as §1
Staphylococcus aureus [1] = assay: Minimum inhibitory concentration against methicillin, ciprofloxacin, rifampin, imipenem-resistant Staphylococcus aureus UC12673; type: functional
Method in brief: (§2)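 MIC determined by standard broth microdilution following the NCCLS M7-A4 approved standard for dilution susceptibility testing of aerobically growing bacteria.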

Staphylococcus aureus [2] = assay: Minimum inhibitory concentration against methicillin-susceptible Staphylococcus aureus UC9213; type: functional; method in brief: as §2
Streptococcus pneumoniae [3] = assay: Minimum inhibitory concentration against penicillin-susceptible Streptococcus pneumoniae UC9912; type: functional; conditions: Streptococcus pneumoniae; read-out: MIC; method in brief: as §1
Haemophilus influenzae [4] = assay: Minimum inhibitory concentration against ampicillin-reisitant Haemophilus influenzae UC30063; type: functional; conditions: Haemophilus influenzae; read-out: MIC; method in brief: as §1
[5] = system: Staphylococcus epidermidis; assay: Minimum inhibitory concentration against methicillin-resistant Staphylococcus epidermidis UC12084
Moraxella catarrhalis = assay: Minimum inhibitory concentration Moraxella catarrhalis; type: functional; method in brief: as §1
Haemophilus influenzae [6] = assay: Minimum inhibitory concentration against ampicillin-reisitant Haemophilus influenzae UC30063; Range is 8-16 ug/mL; type: functional; method in brief: as §2
Staphylococcus aureus [7] = assay: Minimum inhibitory concentration against methicillin-susceptible Staphylococcus aureus UC9213; Range is 2-4 ug/mL; type: functional; method in brief: as §2
[8] = system: Staphylococcus epidermidis; assay: Minimum inhibitory concentration against methicillin-resistant Staphylococcus epidermidis UC12084; Range is 0.5-1 ug/mL
Staphylococcus aureus [9] = assay: Minimum inhibitory concentration against methicillin, ciprofloxacin, rifampin, imipenem-resistant Staphylococcus aureus UC12673; Range is 2-4 ug/mL; type: functional; method in brief: as §2
Streptococcus pneumoniae [10] = assay: Minimum inhibitory concentration against penicillin-susceptible Streptococcus pneumoniae UC9912; Range is 0.5-1 ug/mL; type: functional; method in brief: as §1

Structure (SMILES) | MIC (Escherichia coli) | MIC (Enterococcus faecalis) | MIC (Staphylococcus aureus [1]) | MIC (Staphylococcus aureus [2]) | MIC (Streptococcus pneumoniae [3]) | MIC (Haemophilus influenzae [4]) | MIC [5] | MIC (Moraxella catarrhalis) | MIC (Haemophilus influenzae [6]) | MIC (Staphylococcus aureus [7]) | MIC [8] | MIC (Staphylococcus aureus [9]) | MIC (Streptococcus pneumoniae [10])
CC(=O)NC[C@H]1CN(c2cc(F)c(N3C[C@@H]4[C@H](C3)[C@H]4NC(=O)CO)c(F)c2)C(=O)O1 | > 64 µg/mL | 8 µg/mL (≈ 18.8 µM) | 16 µg/mL (≈ 37.7 µM) | 16 µg/mL (≈ 37.7 µM) | 2 µg/mL (≈ 4.71 µM) | 64 µg/mL (≈ 151 µM) | 4 µg/mL (≈ 9.42 µM) | – | – | – | – | – | –
CC(=O)NC[C@H]1CN(c2ccc(N3CCOCC3)c(F)c2)C(=O)O1 [LINEZOLID] | > 64 µg/mL | – | – | – | – | – | 1 µg/mL (≈ 2.96 µM) | 4 µg/mL (≈ 11.9 µM) | 16 µg/mL (≈ 47.4 µM) | – | – | – | –
CC(=O)NC[C@H]1CN(c2ccc(N3C[C@@H]4[C@H](C3)[C@H]4C(=O)O)c(F)c2)C(=O)O1 | > 64 µg/mL | 4 µg/mL (≈ 10.6 µM) | 4 µg/mL (≈ 10.6 µM) | 8 µg/mL (≈ 21.2 µM) | 4 µg/mL (≈ 10.6 µM) | 16 µg/mL (≈ 42.4 µM) | 2 µg/mL (≈ 5.3 µM) | – | – | – | – | – | –
CC(=O)NC[C@H]1CN(c2cc(F)c(N3C[C@@H]4[C@H](C3)[C@H]4C(=O)Nc3ccc4c(c3)OCO4)c(F)c2)C(=O)O1 | – | 1 µg/mL (≈ 1.94 µM) | 1 µg/mL (≈ 1.94 µM) | 1 µg/mL (≈ 1.94 µM) | 0.5 µg/mL (≈ 0.972 µM) | > 64 µg/mL | 0.5 µg/mL (≈ 0.972 µM) | – | – | – | – | – | –
O=C(NC[C@H]1CN(c2cc(F)c(N3C[C@@H]4[C@H](C3)[C@H]4C(=O)O)c(F)c2)C(=O)O1)C(Cl)Cl | – | 0.5 µg/mL (≈ 1.08 µM) | 0.5 µg/mL (≈ 1.08 µM) | 1 µg/mL (≈ 2.15 µM) | 0.5 µg/mL (≈ 1.08 µM) | 4 µg/mL (≈ 8.62 µM) | 0.5 µg/mL (≈ 1.08 µM) | – | – | – | – | – | –
CC(=O)NC[C@H]1CN(c2cc(F)c(N3C[C@@H]4[C@H](C3)[C@H]4C(=O)Nc3nccs3)c(F)c2)C(=O)O1 | – | 0.5 µg/mL (≈ 1.05 µM) | 1 µg/mL (≈ 2.09 µM) | 2 µg/mL (≈ 4.19 µM) | 0.13 µg/mL (≈ 0.272 µM) | > 64 µg/mL | 0.25 µg/mL (≈ 0.524 µM) | – | – | – | – | – | –
CC(=O)NC[C@H]1CN(c2cc(F)c(N3C[C@@H]4[C@H](C3)[C@H]4NS(C)(=O)=O)c(F)c2)C(=O)O1 | > 64 µg/mL | 2 µg/mL (≈ 4.5 µM) | 4 µg/mL (≈ 9 µM) | 4 µg/mL (≈ 9 µM) | 1 µg/mL (≈ 2.25 µM) | 32 µg/mL (≈ 72 µM) | 1 µg/mL (≈ 2.25 µM) | – | – | – | – | – | –
CC(=O)NC[C@H]1CN(c2ccc(N3C[C@@H]4[C@@H](N)[C@@H]4C3)c(F)c2)C(=O)O1 | 32 µg/mL (≈ 91.9 µM) | 4 µg/mL (≈ 11.5 µM) | 4 µg/mL (≈ 11.5 µM) | – | 1 µg/mL (≈ 2.87 µM) | – | – | – | 16 µg/mL (≈ 45.9 µM) | 4 µg/mL (≈ 11.5 µM) | 1 µg/mL (≈ 2.87 µM) | – | –
CC(=O)NC[C@H]1CN(c2cc(F)c(N3C[C@@H]4[C@H](C3)[C@H]4NC=O)c(F)c2)C(=O)O1 | > 64 µg/mL | 2 µg/mL (≈ 5.07 µM) | – | – | – | 32 µg/mL (≈ 81.1 µM) | 1 µg/mL (≈ 2.54 µM) | – | – | 4 µg/mL (≈ 10.1 µM) | – | 4 µg/mL (≈ 10.1 µM) | 1 µg/mL (≈ 2.54 µM)
CC(=O)NC[C@H]1CN(c2cc(F)c(N3C[C@@H]4[C@H](C3)[C@H]4C(=O)N(C)C)c(F)c2)C(=O)O1 | > 64 µg/mL | 4 µg/mL (≈ 9.47 µM) | 4 µg/mL (≈ 9.47 µM) | 4 µg/mL (≈ 9.47 µM) | 2 µg/mL (≈ 4.73 µM) | 64 µg/mL (≈ 152 µM) | 2 µg/mL (≈ 4.73 µM) | – | – | – | – | – | –
CC(=O)NC[C@H]1CN(c2cc(F)c(N3C[C@@H]4[C@H](C3)[C@H]4C(N)=O)c(F)c2)C(=O)O1 | > 64 µg/mL | 2 µg/mL (≈ 5.07 µM) | 4 µg/mL (≈ 10.1 µM) | 4 µg/mL (≈ 10.1 µM) | 1 µg/mL (≈ 2.54 µM) | 32 µg/mL (≈ 81.1 µM) | 2 µg/mL (≈ 5.07 µM) | – | – | – | – | – | –
CC(=O)NC[C@H]1CN(c2cc(F)c(N3C[C@@H]4[C@H](C3)[C@H]4C(=O)NCc3ccccn3)c(F)c2)C(=O)O1 | – | 1 µg/mL (≈ 2.06 µM) | 4 µg/mL (≈ 8.24 µM) | 4 µg/mL (≈ 8.24 µM) | 0.5 µg/mL (≈ 1.03 µM) | > 64 µg/mL | 1 µg/mL (≈ 2.06 µM) | – | – | – | – | – | –
COc1ccc(NC(=O)[C@H]2[C@@H]3CN(c4c(F)cc(N5C[C@H](CNC(C)=O)OC5=O)cc4F)C[C@@H]32)cn1 | – | 1 µg/mL (≈ 1.99 µM) | 2 µg/mL (≈ 3.99 µM) | 2 µg/mL (≈ 3.99 µM) | 0.5 µg/mL (≈ 0.997 µM) | > 64 µg/mL | 1 µg/mL (≈ 1.99 µM) | – | – | – | – | – | –
N[C@@H]1[C@H]2CN(c3c(F)cc(N4C[C@H](CNC(=O)C(Cl)Cl)OC4=O)cc3F)C[C@@H]12 | – | 2 µg/mL (≈ 4.59 µM) | 2 µg/mL (≈ 4.59 µM) | 4 µg/mL (≈ 9.19 µM) | 0.5 µg/mL (≈ 1.15 µM) | 4 µg/mL (≈ 9.19 µM) | 2 µg/mL (≈ 4.59 µM) | – | – | – | – | – | –
CC(=O)NC[C@H]1CN(c2cc(F)c(N3C[C@@H]4[C@H](C3)[C@H]4C(=O)NO)c(F)c2)C(=O)O1 | > 64 µg/mL | 2 µg/mL (≈ 4.87 µM) | 4 µg/mL (≈ 9.75 µM) | 4 µg/mL (≈ 9.75 µM) | 1 µg/mL (≈ 2.44 µM) | 32 µg/mL (≈ 78 µM) | 2 µg/mL (≈ 4.87 µM) | – | – | – | – | – | –
